# This is a sample that favours compounds with a hit; in the whole collection about 2.8% have one here.
# SF-1 act: activators of human SF-1, primary screen, cell-based, CHO-K1, Gal4-SF-1 LBD, luciferase luminescence; AID 522, 2006; CHO-K1 Gal4-SF-1 LBD luciferase reporter; % increase over DMSO SF-1-specific signal; Steroidogenic factor 1 (Homo sapiens), Q13285; activation, % at 10 µM; actives 1.9% (n = 65,000);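 active means activation above the mean activation of all tested compounds plus 3 SD, cut at about 50% in these data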
#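 Test system: CHO-K1 cells co-transfected with Gal4 DBD–human SF-1 LBD, 5xGal4 luciferase reporter. Quantity: 4,000 cells per well. Compound: 10 µM only. Incubation: compound added 1 h post-seeding, 20 h exposure at 37 °C, 5% CO2. Detection: SteadyLite luciferase luminescence. Replication: one test per compound.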
# Jurkat tox 60K: cytotoxicity toward Jurkat T cells, primary screen, cytotoxicity control, cell-based, Jurkat E6.1, 60K MLSMR library; AID 463, 2006; Jurkat E6.1 viability, ATP luminescence, 48 h; actives 1.2% (n = 56,000); inhibition, % at 4 µM;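 active means inhibition above the mean inhibition of all tested compounds plus 3 SD, cut at about 28% in these data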
# RORa activator: activators of orphan receptor RORA, primary screen, cell-based, luminescence; Nuclear receptor ROR-alpha (Homo sapiens), P35398; CHO-K1 Gal4-RORA LBD luciferase reporter; percent increase over mock-subtracted basal signal; activation, % at 10 µM; actives 1.5% (n = 65,000); AID 560, 2006;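 active means activation above the mean of all tested compounds plus 3 SD, cut at about 49% in these data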;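 further: 0% = DMSO-treated RORA cells and 100% = added signal equal to DMSO minus mock-transfected cells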
# Target sequence (P35398 whole entry, looked up, the tested form may be a part): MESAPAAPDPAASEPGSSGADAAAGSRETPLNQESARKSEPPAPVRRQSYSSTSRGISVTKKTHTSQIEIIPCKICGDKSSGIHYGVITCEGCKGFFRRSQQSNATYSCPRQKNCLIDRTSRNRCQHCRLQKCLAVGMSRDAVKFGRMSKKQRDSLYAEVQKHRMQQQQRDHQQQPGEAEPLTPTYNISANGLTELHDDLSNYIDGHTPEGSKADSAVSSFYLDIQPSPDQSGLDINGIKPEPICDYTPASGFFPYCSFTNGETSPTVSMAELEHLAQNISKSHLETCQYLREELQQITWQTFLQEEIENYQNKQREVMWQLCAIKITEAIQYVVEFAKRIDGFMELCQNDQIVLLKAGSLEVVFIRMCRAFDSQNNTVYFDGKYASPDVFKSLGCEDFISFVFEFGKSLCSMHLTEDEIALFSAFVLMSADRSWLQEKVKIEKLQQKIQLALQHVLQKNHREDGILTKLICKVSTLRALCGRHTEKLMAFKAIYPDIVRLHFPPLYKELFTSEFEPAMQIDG
# HEK293 NFkB inh: inhibitors of PMA/ionomycin-induced NF-kB reporter, primary screen, antigen receptor NF-kB inhibitor project, cell-based, HEK-293 luciferase reporter, luminescence | HEK-293 NF-kB luciferase reporter | inhibition, % at 3 µM | actives 0.21% (n = 62,000) | AID 465, 2006;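 active means inhibition above the mean of all tested compounds plus 3 SD, cut at about 40% in these data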;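 further: 0% = stimulated DMSO wells and 100% = 10 µM reference inhibitor 5653914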
#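 Material: HEK-293 cells with stable firefly luciferase reporter driven by four HIV NF-kB elements / Also added: PMA plus ionomycin mix as NF-kB-activating stimulus / Compound dosing: 3 µM once, 0.30% DMSO / Times: 1 h pretreatment, 16 h stimulation, 37 °C / Signal: luminescence / Evaluation: per-plate % inhibition versus controls / Benchmarks: DMSO and 10 µM reference inhibitor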
# MT1-MMP txn act: MT1-MMP promoter reporter activation – cell-based, luciferase luminescence, primary screen. HT1080 MT1-MMP promoter luciferase reporter, overnight; hits give high values. activation factor at 10 µM. actives 0.16% (n = 86,000). AID 750, 2007;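 active means activation factor of at least 2 for MT1-MMP transcription at 10 µM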
# Starred values were filed as active, the others as inactive; . = no result given.
SMILES,SF-1 act,Jurkat tox 60K,RORa activator,HEK293 NFkB inh,MT1-MMP txn act
CCCCCOC(=O)c1[nH]c2c(c1C)C(=O)CC(c1ccco1)C2 (centres undefined),-57.4,101.0*,-54.3,38.5,.
Cc1cccc(-n2ncc3c(N4CCC5(CC4)OCCO5)ncnc32)c1,97.6*,-2.8,49.0*,-16.6,1.7
CCn1cc([N+](=O)[O-])c(C(=O)N2N=C3/C(=C/c4cccs4)CCCC3C2c2cccs2)n1 (centres undefined),.,.,.,.,1
c1ccc(Nc2nc3ccccc3[nH]2)nc1,54.7*,0.6,78.6*,-5.8,1.5
COCCCN(C(C)=O)c1nc(-c2ccc(OC)cc2)cs1,98.1*,57.0*,84.5*,19.8,1.5
Cc1ccc(OCCN2CCN(c3ncnc4sc(C)c(C)c34)CC2)cc1,.,.,.,.,1
Cn1c(C(C#N)C(=O)Cc2cccc3ccccc23)nc2ccccc21 (centres undefined),-5.7,.,-22.2,13.9,1
O=c1c2c(nc3nc(SCc4ccccc4)[nH]n13)CCC2,-6.5,2.0,13.3,4.7,1.1
Cc1nnc(SCC(=O)c2cc(C)n(C3CC3)c2C)s1,.,.,.,.,1.7
CCOc1ccc(NC(=O)CN(c2ccc(OC)cc2)S(C)(=O)=O)cc1,25.8,9.6,76.6*,-18.0,1.6
Cc1nc(C)c(C(=O)C2=C(O)C(=O)N(CCN3CCOCC3)C2c2ccco2)s1 (centres undefined),7.4,-3.0,7.9,7.6,1.1
Cc1nc2ccc(S(=O)(=O)Nc3ccccc3C)cc2s1,8.7,30.4*,42.5,12.5,1.1
O=C(CCCc1nc(-c2ccc(Cl)cc2)no1)Nc1cccnc1,-0.5,42.2*,-16.9,24.8,0.9
Cc1ccc(-c2noc(COc3ccccc3C)n2)cc1,2.5,-1.8,12.0,18.9,1.3
Cc1ccc2nc(-c3cccc(S(=O)(=O)N(C)C)c3)cn2c1,51.5*,-2.4,56.4*,-17.5,1.5
COc1ccc2oc(C)c(C(N)=O)c2c1,22.5,-2.0,4.9,15.2,1.2
CCSc1nc(N2CCOCC2)c2ccccc2n1,-12.0,0.8,-10.2,2.7,1
N#CC1=C(N)Oc2n[nH]c(-c3ccncc3)c2C1c1ccsc1 (centres undefined),-1.9,5.4,-8.7,0.0,1
COc1cc(NS(=O)(=O)c2ccc(C)cc2)c2ncccc2c1,-94.3,78.8*,-85.0,4.3,0.8
Cc1csc(-c2coc3cc(O)cc(C)c3c2=O)n1,67.9*,-4.4,65.5*,8.1,1.7
O=C(COc1ccc(Cl)cc1Cl)NC1CCSC1=O (centres undefined),57.9*,-3.0,22.8,-6.4,1.8
Cc1[nH]nc2c1C(C1CC=CCC1)C(C#N)=C(N)O2 (centres undefined),-0.7,8.3,1.7,7.2,0
CC(=O)Nc1ccc(-c2nc3c(C)cccc3[nH]2)cc1,99.2*,7.2,-4.5,-28.1,1.2
CCc1nnc(NC(=O)c2cc3c(s2)CCCCC3)s1,73.5*,.,34.5,-33.0,0.9
Clc1ccc(OCCN2CCN(c3ncnc4sccc34)CC2)cc1,-89.7,44.1*,-80.9,62.4*,1.1
SMILES,SF-1 act,Jurkat tox 60K,RORa activator,HEK293 NFkB inh,MT1-MMP txn act
Oc1ccccc1C1=Nc2nc3ccccc3n2C(c2ccccc2)C1 (centres undefined),42.0,-7.2,80.8*,-24.9,1.3
O=c1[nH]c2ccsc2c(=O)n1-c1ccc(F)cc1,0.4,.,-7.7,5.2,1.1
CC(=O)Nc1ccc(NC(=O)Cn2cnc3c(cnn3C(C)(C)C)c2=O)cc1,-0.6,-6.5,-7.6,16.5,1.2
O=C(Nc1nc2ccccc2[nH]1)c1ccccc1F,-83.6,51.7*,-86.5,60.7*,0
Cc1ccc2nc(-c3cccnc3)oc2c1,32.9,-2.3,49.7*,-44.7,1.4
COc1ccc(C(=O)Nc2nc3ccccc3[nH]2)cc1OC,50.2*,-3.1,18.4,-34.7,1.3
Cc1cccc(C)c1N1CC(=O)N(c2c(C)cccc2C)CC1=O,.,.,.,.,1
CC(=O)c1ccc(NC(=O)c2ccn[nH]2)cc1,39.5,4.7,23.6,8.8,1.3
Cc1sc(NC(=O)c2ccco2)nc1-c1ccc2c(c1)CC(C)N2C(=O)C1CC1 (centres undefined),41.0,63.5*,38.6,6.7,1.2
Cc1cc(N2CCN(C(=O)c3ccco3)CC2)n2ncc(-c3ccccc3)c2n1,65.3*,2.6,30.3,8.4,1.9
CCCCN(CC)S(=O)(=O)c1ccc(C(=O)Nc2nnc(CSC)o2)cc1,-37.7,88.3*,8.1,9.9,1
Cc1ccc(OCC(=O)N2CCN(C3=NS(=O)(=O)c4ccccc43)CC2)cc1,-6.2,3.0,-7.4,10.8,1.1
NC(=O)c1ccsc1NC(=O)CSc1nc2ccccc2c(=O)n1CCCO,7.9,-6.4,9.7,7.2,1.2
COc1ccccc1C(=O)N1CCN(c2cccc(Cl)c2)CC1,25.1,.,30.1,40.4*,0.5
N#CC1=C(N)Oc2cc(N)ccc2C1C1CC=CCC1 (centres undefined),28.8,55.9*,12.3,19.1,1.2
O=C(CN1C(=O)c2ccccc2S1(=O)=O)c1ccccc1,-41.6,.,-49.7,.,.
COc1ccc(C2=NOC(CN3C(=O)c4ccccc4S3(=O)=O)C2)cc1 (centres undefined),67.3*,-2.7,35.2,-47.2,1.2
CS(=O)(=O)N1CCN(c2ccc(NC(=O)c3ccc(Br)o3)cc2)CC1,56.4*,7.6,16.6,-14.0,1.3
CCOC(=O)c1ccccc1NC(=O)CSc1nnnn1C1CCCCC1,4.7,5.1,54.0*,2.1,1
CCN1CCN(c2ncnc3c2cnn3-c2ccc(Cl)cc2)CC1,41.2,4.5,25.9,-4.8,1.1
CCOC(=O)C1C(=O)NC(N2CCN(CC)CC2)=NC1c1ccccc1 (centres undefined),-16.2,-1.6,-10.2,8.4,1.3
COc1ccccc1N1CCN(C(=O)CSc2nnc3n2C(C)(C)Cc2ccccc2-3)CC1,-20.9,60.5*,-34.3,17.9,1
O=C(NCc1ccco1)c1cc2c(s1)CCCCC2,70.3*,-1.2,6.7,-16.1,1.4
COc1ccc(CCNc2ncnc3c2oc2ccccc23)cc1OC,-72.5,83.8*,-84.3,37.0,1
O=c1nc2n(c3ccccc13)Cc1ccccc1-2,8.1,-2.3,-7.8,16.4,1.1
SMILES,SF-1 act,Jurkat tox 60K,RORa activator,HEK293 NFkB inh,MT1-MMP txn act
Cc1c(C(=O)O)c(-c2ccccc2)nn1-c1ccccc1,8.5,-0.9,10.6,14.1,1
O=C(Nc1ccc(S(=O)(=O)N2CCCCCC2)cc1)c1ccc(Br)o1,13.1,0.6,50.0*,-6.8,1.3
C=CCn1c(C)cc(C(=O)CSc2nc3ccccc3c(=O)[nH]2)c1C,111.9*,1.1,-36.8,-41.2,1.8
CC(=O)c1cn(CC(=O)Nc2ccccc2)c2ccccc12,-3.2,37.2*,-31.6,17.8,1.2
CC(C)CC(OC(=O)c1cccs1)C(=O)NCc1cccs1 (centres undefined),-0.1,-1.4,-13.5,19.5,1.2
COC(=O)CCC(=O)c1oc2ccc(OC)cc2c1N,.,.,.,.,1.3
